From ChEMBL document CHEMBL1123402, “Saturated analogues of poison ivy allergens. Synthesis of trans,trans- and cis,trans-3-alkyl-1,2-cyclohexanediols and sensitizing properties in allergic contact dermatitis” (1986)
Values joined by “and” are separate entries in the source; they are usually repeats but may differ in a detail not shown here. Identical values can stand only once.

Columns and labels:
Cavia porcellus [1] = organism: Cavia porcellus; experiment: Ability to induce allergic contact dermatitis in guinea pig at 3.8 umol (3 injections)of the compound and expressed as no. of positive animals out of 16; format: functional
Procedure, shortened: (§1)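 Guinea pigs sensitized with the alkylcyclohexanediol in Freund complete adjuvant (3-injection schedule per curator). Elicitation by open epicutaneous test of the dose in ethanol. Read at 48 h on a scale: 0 none, 0.5 slight partial erythema, 1 erythema over the whole area, 2 erythema plus swelling, 3 swelling well beyond the area. FCA-treated control groups of eight animals.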

Cavia porcellus [2] = organism: Cavia porcellus; experiment: Ability to induce allergic contact dermatitis in guinea pig at 3.8 umol (5 injections)of the compound and expressed as no. of positive animals out of 16; format: functional
Cavia porcellus [3] = organism: Cavia porcellus; experiment: Ability to induce allergic contact dermatitis in guinea pig at 7.6 umol (3 injections)of the compound and expressed as no. of positive animals out of 16; format: functional; procedure, shortened: as §1
Cavia porcellus [4] = organism: Cavia porcellus; experiment: Ability to induce allergic contact dermatitis in guinea pig at 7.6 umol (5 injections)of the compound and expressed as no. of positive animals out of 16; format: functional
Cavia porcellus [5] = organism: Cavia porcellus; experiment: Allergic contact dermatitis in guinea pig at 3.8 umol (3 injections) and expressed as number of animals reading with a test intensity of 0; format: functional; procedure, shortened: as §1
Cavia porcellus [6] = organism: Cavia porcellus; experiment: Allergic contact dermatitis in guinea pig at 7.6 umol (3 injections) and expressed as number of animals reading with a test intensity of 0; format: functional; procedure, shortened: as §1
Cavia porcellus [7] = organism: Cavia porcellus; experiment: Allergic contact dermatitis in guinea pig at 7.6 umol (3 injections) and expressed as number of animals reading with a test intensity of 0.5; format: functional; procedure, shortened: as §1
Cavia porcellus [8] = organism: Cavia porcellus; experiment: Allergic contact dermatitis in guinea pig at 7.6 umol (5 injections) and expressed as number of animals reading with a test intensity of 0.5; format: functional
Procedure, shortened: (§2)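 Sensitization by the FCAT method with five injections: the first sensitization was boosted by two injections of alkylcyclohexanediol in Freund complete adjuvant 1 week after the first test. Open epicutaneous challenge used the stated dose in ethanol, read at 48 h on a 0–3 erythema/swelling scale. Irritation thresholds were set on FCA-injected controls, with groups of eight per experiment.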

Cavia porcellus [9] = organism: Cavia porcellus; experiment: Ability to induce allergic contact dermatitis in guinea pig at 3.8 umol (3 injections) and expressed as average skin reaction; format: functional; procedure, shortened: as §1
Cavia porcellus [10] = organism: Cavia porcellus; experiment: Ability to induce allergic contact dermatitis in guinea pig at 3.8 umol (5 injections) and expressed as average skin reaction; format: functional; procedure, shortened: as §2
Cavia porcellus [11] = organism: Cavia porcellus; experiment: Ability to induce allergic contact dermatitis in guinea pig at 7.6 umol (3 injections) and expressed as average skin reaction; format: functional; procedure, shortened: as §1
Cavia porcellus [12] = organism: Cavia porcellus; experiment: Allergic contact dermatitis in guinea pig at 7.6 umol (5 injections) and expressed as number of animals reading with a test intensity of 2; format: functional; procedure, shortened: as §2
Cavia porcellus [13] = organism: Cavia porcellus; experiment: Allergic contact dermatitis in guinea pig at 3.8 umol (3 injections) and expressed as number of animals reading with a test intensity of 0.5; format: functional; procedure, shortened: as §1
Cavia porcellus [14] = organism: Cavia porcellus; experiment: Allergic contact dermatitis in guinea pig at 3.8 umol (3 injections) and expressed as number of animals reading with a test intensity of 1; format: functional; procedure, shortened: as §1
Cavia porcellus [15] = organism: Cavia porcellus; experiment: Allergic contact dermatitis in guinea pig at 3.8 umol (3 injections) and expressed as number of animals reading with a test intensity of 2; format: functional; procedure, shortened: as §1
Cavia porcellus [16] = organism: Cavia porcellus; experiment: Allergic contact dermatitis in guinea pig at 3.8 umol (5 injections) and expressed as number of animals reading with a test intensity of 0; format: functional; procedure, shortened: as §2
Cavia porcellus [17] = organism: Cavia porcellus; experiment: Allergic contact dermatitis in guinea pig at 3.8 umol (5 injections) and expressed as number of animals reading with a test intensity of 0.5; format: functional; procedure, shortened: as §2
Cavia porcellus [18] = organism: Cavia porcellus; experiment: Allergic contact dermatitis in guinea pig at 3.8 umol (5 injections) and expressed as number of animals reading with a test intensity of 1; format: functional; procedure, shortened: as §2
Cavia porcellus [19] = organism: Cavia porcellus; experiment: Allergic contact dermatitis in guinea pig at 3.8 umol (5 injections) and expressed as number of animals reading with a test intensity of 2; format: functional; procedure, shortened: as §2
Cavia porcellus [20] = organism: Cavia porcellus; experiment: Allergic contact dermatitis in guinea pig at 7.6 umol (3 injections) and expressed as number of animals reading with a test intensity of 1; format: functional; procedure, shortened: as §1
Cavia porcellus [21] = organism: Cavia porcellus; experiment: Ability to induce allergic contact dermatitis in guinea pig at 3.8 umol (3 injections)of the compound and expressed as no. of positive animals out of 8; format: functional; procedure, shortened: as §1
Cavia porcellus [22] = organism: Cavia porcellus; experiment: Ability to induce allergic contact dermatitis in guinea pig at 3.8 umol (5 injections) and expressed as no. of positive animals out of 8; format: functional; procedure, shortened: as §2
Cavia porcellus [23] = organism: Cavia porcellus; experiment: Ability to induce allergic contact dermatitis in guinea pig at 7.6 umol (3 injections)of the compound and expressed as no. of positive animals out of 8; format: functional; procedure, shortened: as §1
Cavia porcellus [24] = organism: Cavia porcellus; experiment: Allergic contact dermatitis in guinea pig at 7.6 umol (3 injections) and expressed as number of animals reading with a test intensity of 2; format: functional; procedure, shortened: as §1
Cavia porcellus [25] = organism: Cavia porcellus; experiment: Allergic contact dermatitis in guinea pig at 14 umol (3 injections) and expressed as number of animals reading with a test intensity of 2; format: functional; procedure, shortened: as §1
Cavia porcellus [26] = organism: Cavia porcellus; experiment: Allergic contact dermatitis in guinea pig at 14 umol (5 injections) and expressed as number of animals reading with a test intensity of 2; format: functional; procedure, shortened: as §2
Cavia porcellus [27] = organism: Cavia porcellus; experiment: Allergic contact dermatitis in guinea pig at 14 umol (3 injections) and expressed as number of animals reading with a test intensity of 0; format: functional; procedure, shortened: as §1
Cavia porcellus [28] = organism: Cavia porcellus; experiment: Allergic contact dermatitis in guinea pig at 14 umol (3 injections) and expressed as number of animals reading with a test intensity of 0.5; format: functional; procedure, shortened: as §1
Cavia porcellus [29] = organism: Cavia porcellus; experiment: Allergic contact dermatitis in guinea pig at 14 umol (5 injections) and expressed as number of animals reading with a test intensity of 0; format: functional; procedure, shortened: as §2
Cavia porcellus [30] = organism: Cavia porcellus; experiment: Allergic contact dermatitis in guinea pig at 14 umol (5 injections) and expressed as number of animals reading with a test intensity of 0.5; format: functional; procedure, shortened: as §2
Cavia porcellus [31] = organism: Cavia porcellus; experiment: Allergic contact dermatitis in guinea pig at 14 umol (5 injections) and expressed as number of animals reading with a test intensity of 1; format: functional; procedure, shortened: as §2
Cavia porcellus [32] = organism: Cavia porcellus; experiment: Ability to induce allergic contact dermatitis in guinea pig at 14 umol (3 injections)of the compound and expressed as no. of positive animals out of 8; format: functional; procedure, shortened: as §1
Cavia porcellus [33] = organism: Cavia porcellus; experiment: Ability to induce allergic contact dermatitis in guinea pig at 14 umol (5 injections)of the compound and expressed as no. of positive animals out of 8; format: functional; procedure, shortened: as §2
Cavia porcellus [34] = organism: Cavia porcellus; experiment: Ability to induce allergic contact dermatitis in guinea pig at 3.8 umol (5 injections)of the compound and expressed as no. of positive animals out of 8; format: functional; procedure, shortened: as §2
Cavia porcellus [35] = organism: Cavia porcellus; experiment: Ability to induce allergic contact dermatitis in guinea pig at 7.6 umol (5 injections)of the compound and expressed as no. of positive animals out of 8; format: functional; procedure, shortened: as §2
Cavia porcellus [36] = organism: Cavia porcellus; experiment: Ability to induce allergic contact dermatitis in guinea pig at 14 umol (3 injections) and expressed as average skin reaction; format: functional; procedure, shortened: as §1
Cavia porcellus [37] = organism: Cavia porcellus; experiment: Ability to induce allergic contact dermatitis in guinea pig at 14 umol (5 injections) and expressed as average skin reaction; format: functional; procedure, shortened: as §2
Cavia porcellus [38] = organism: Cavia porcellus; experiment: (§3) Allergic contact dermatitis in guinea pig at 7.6 umol (5 injections) and expressed as number of animals reading with a test intensity of 1; format: functional; procedure, shortened: as §2
Cavia porcellus [39] = organism: Cavia porcellus; experiment: Allergic contact dermatitis in guinea pig at 7.6 umol (5 injections) and expressed as number of animals reading with a test intensity of 0; format: functional; procedure, shortened: as §2
Cavia porcellus [40] = organism: Cavia porcellus; experiment: Allergic contact dermatitis in guinea pig at 14 umol (3 injections) and expressed as number of animals reading with a test intensity of 1; format: functional; procedure, shortened: as §1
Cavia porcellus [41] = organism: Cavia porcellus; experiment: (§4) Ability to induce allergic contact dermatitis in guinea pig at 7.6 umol (5 injections) and expressed as average skin reaction; format: functional; procedure, shortened: as §2
Cavia porcellus [42] = organism: Cavia porcellus; experiment: as §4; format: functional; procedure, shortened: as §2; remark: listed apart in the source
Cavia porcellus [43] = organism: Cavia porcellus; experiment: as §3; format: functional; procedure, shortened: as §2; remark: listed apart in the source
Cavia porcellus [44] = organism: Cavia porcellus; experiment: Ability to induce allergic contact dermatitis in guinea pig at 3.8 umol (3 injections)of the compound and expressed as no. of positive animals out of 8

| SMILES | No. of animals (Cavia porcellus [5]) | No. of animals (Cavia porcellus [6]) | No. of animals (Cavia porcellus [7]) | No. of animals (Cavia porcellus [8]) | Average skin reaction (Cavia porcellus [9]) | Average skin reaction (Cavia porcellus [10]) | Average skin reaction (Cavia porcellus [11]) | No. of animals (Cavia porcellus [12]) | No. of animals (Cavia porcellus [13]) | No. of animals (Cavia porcellus [14]) | No. of animals (Cavia porcellus [15]) | No. of animals (Cavia porcellus [16]) | No. of animals (Cavia porcellus [17]) | No. of animals (Cavia porcellus [18]) | No. of animals (Cavia porcellus [19]) | No. of animals (Cavia porcellus [20]) | other results |
| --- | --- | --- | --- | --- | --- | --- | --- | --- | --- | --- | --- | --- | --- | --- | --- | --- | --- |
| CCCCCCCCCCCCCCC[C@H]1CCC[C@@H](O)[C@@H]1O | 4 | 2 | 2 | 2 and 1 | 0.5 | 0.8 | 0.8 | 0 | 8 | 4 | 0 | 2 | 4 | 9 | 1 | 12 | No. of positive animals (Cavia porcellus [1]): 12; No. of positive animals (Cavia porcellus [2]): 14; No. of positive animals (Cavia porcellus [3]): 14; No. of positive animals (Cavia porcellus [4]): 15 |
| CCCCCCCCCCCCCCC[C@H]1CCC[C@H](O)[C@@H]1O | 3 | 1 | 6 | 2 and 1 | 0.3 | 0.5 | 0.5 | 0 | 5 | 0 | 0 | 2 | 4 | 2 | 0 | 1 | No. of positive animals (Cavia porcellus [21]): 5; No. of positive animals (Cavia porcellus [22]): 6; No. of positive animals (Cavia porcellus [23]): 7; No. of animals (Cavia porcellus [24]): 0 |
| CCCCCCCCCC[C@H]1CCC[C@@H](O)[C@@H]1O | 4 | – | – | – | 0.3 | 0.5 | – | 0 | 3 | 1 | 0 | 2 | 4 | 2 | 0 | – | No. of animals (Cavia porcellus [25]): 2; No. of animals (Cavia porcellus [26]): 2; No. of animals (Cavia porcellus [27]): 2; No. of animals (Cavia porcellus [28]): 2; No. of animals (Cavia porcellus [29]): 1; No. of animals (Cavia porcellus [30]): 3; No. of animals (Cavia porcellus [31]): 2; No. of positive animals (Cavia porcellus [32]): 6; No. of positive animals (Cavia porcellus [33]): 7; No. of positive animals (Cavia porcellus [34]): 6; No. of positive animals (Cavia porcellus [35]): 6 and 7; Average skin reaction (Cavia porcellus [36]): 0.9; Average skin reaction (Cavia porcellus [37]): 0.9; No. of animals (Cavia porcellus [38]): 5; No. of animals (Cavia porcellus [39]): 2 and 1; No. of animals (Cavia porcellus [40]): 2; Average skin reaction (Cavia porcellus [41]): 0.7; Average skin reaction (Cavia porcellus [42]): 0.5; No. of animals (Cavia porcellus [43]): 1; No. of positive animals (Cavia porcellus [44]): 4 |
